Measurements reported in ChEMBL document CHEMBL2429803, “Animal toxicity of hairpin pyrrole-imidazole polyamides varies with the turn unit” (J Med Chem, 2013).
Active and inactive are the calls of the source. The calls are words filed in the database; no cut-off is given here.

Assays:
[1] = Drug uptake in nucleus of C57BL/6J mouse liver at 3 mg/kg, sc after 24 hrs by confocal microscopic analysis; format: ADME, organism-based; set-up: dose 3 mg/kg, route subcutaneous; settings: in vivo
In short: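 Male C57BL/6J mice, 2 per group, injected with 50 nmol (~3 mg/kg) of fluorescein-conjugated polyamide and sacrificed 24 h later. Liver fixed in 10% formalin for 48 h, cryoprotected in 15% then 30% sucrose, and frozen. Nuclear fluorescence assessed by confocal microscopy in 10 μm sections.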

[2] = Drug uptake in human LNCAP cell nucleus at 2 uM after 24 hrs by confocal microscopic analysis; format: ADME, cell-based
In short: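 LNCaP cells incubated 24 h with 2 μM of the fluorescein-conjugated polyamide. Nuclear localization imaged by confocal microscopy.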

Mus musculus [3] = assay: Acute toxicity in C57BL/6J mouse assessed as lesions in GI tract at 1 to 10 mg/kg, sc after 9 days; format: organism-based, Gastrointestinal tract; set-up: dose 1-10 mg/kg, route subcutaneous; settings: in vivo, 216 h
In short: (§1)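 Male C57BL/6J mice, 8 weeks old, received a single sc dose (1, 3 or 10 mg/kg in 25% DMSO/saline, n = 4 per group) and were sacrificed after 9 days. Two representative animals per group were fixed in 10% formalin. Cecum, duodenum, heart, ileum, kidney, liver, lung, pancreas, spleen and stomach were examined blind by a veterinary pathologist and lesions graded mild, moderate or severe.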

LNCaP [4] = assay: Antitumor activity against human LNCAP cells xenografted in NSG immunocompromised mouse model assessed as tumor growth inhibition at 1 mg/kg, sc administered once every 3 days for a cycle of six injections measured 2 days post last injection relative to control; format: functional; settings: route subcutaneous
In short: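 Male NSG mice engrafted in the left flank with 2.5 million LNCaP cells in 1:1 media/matrigel. Treatment began at ~200 mm3 (0.5 × L × W2): 1 mg/kg sc in 20% DMSO/normal saline, or vehicle alone, every 3 days for six injections, 14 mice per group. Sacrificed 2 days after the last dose. Tumor weights compared with vehicle (T/C).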

Mus musculus [5] = assay: Toxicity in C57BL/6J mouse assessed as total RBC count at 1 mg/kg, sc administered once every 3 days for a cycle of six injections measured 2 days post last injection; format: organism-based; set-up: dose 1 mg/kg, route subcutaneous; settings: in vivo, 48 h
In short: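 Five male C57BL/6J mice bled retroorbitally into K2EDTA tubes at baseline. After 1 week of recovery they were given 1 mg/kg sc in 20% DMSO/saline every 3 days for six injections, then bled again at the end point. Hematology (WBC, RBC, hemoglobin, neutrophils, lymphocytes) measured externally. Mean of five animals, ± std.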

LNCaP [6] = assay: Induction in p21 level in human LNCAP cells after 72 hrs by RT-PCR analysis; format: functional, cell-based
In short: (§2)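 LNCaP cells, 50 000 per well, adhered 36–48 h, then treated with 1, 3 or 10 μM for 72 h. Total RNA extracted on columns and transcripts quantified by RT-qPCR.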

[7] = Metabolic stability in mouse liver microsomes after 1 hr by LC/MS/MS analysis in presence of NADPH; format: ADME, Microsome; settings: read-out: Stability
In short: (§3)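 Compound incubated at 37 °C for 60 min with 1 mg/mL human or mouse liver microsomes in 100 mM KH2PO4, 3 mM MgCl2, pH 7.4, with 2 mM NADPH or without it. Stopped with ice-cold methanol, then precipitate removed. Analyzed by LC/MS/MS as % remaining versus time zero. Duplicates.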

LNCaP [8] = assay: Reduction in cellular RPB1 level in human LNCAP cells at 10 uM after 72 hrs by ELISA; format: functional, cell-based
In short: (§4)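 LNCaP cells treated 72 h at 10 μM. DMSO vehicle and 1 μM doxorubicin for 24 h served as controls. RPB1 measured with an RPB1-specific ELISA and total p53 with a pan-p53 ELISA. Biological triplicates.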

Mus musculus [9] = assay: Toxicity in NSG immunocompromised mouse model xenografted with human LNCAP cells assessed as weight loss at 1 mg/kg, sc administered once every 3 days for a cycle of six injections; format: organism-based; set-up: dose 1 mg/kg, route subcutaneous; settings: in vivo, 72 h
In short: (§5)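 Male NSG mice engrafted in the left flank with 2.5 million LNCaP cells in 1:1 media/matrigel; dosing began at ~200 mm3 tumours (0.5 × L × W2). Compound or vehicle given sc in 20% DMSO/normal saline once every 3 d for six injections, n = 14 per group; weight and general health checked daily, sacrifice 2 days after final injection.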

Mus musculus [10] = assay: Toxicity in C57BL/6J mouse assessed as weight loss at 1 mg/kg, sc administered every 3 days for a cycle of 3 injections; format: organism-based; set-up: dose 1 mg/kg, route subcutaneous; settings: in vivo, 72 h
In short: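 8-week-old male C57BL/6J mice, acclimated 3 days, groups of three, dosed sc in 25% DMSO/saline vehicle once every 3 days, sacrificed 2 days after the last injection. Body weight recorded on injection days and at end point; humane end point set at visible duress or >15% loss of original body weight.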

[11] = Metabolic stability in mouse liver microsomes after 1 hr by LC/MS/MS analysis; format: ADME, Microsome; settings: read-out: Stability; in short: as §3
[12] = Metabolic stability in human liver microsomes after 1 hr by LC/MS/MS analysis; format: ADME, Microsome; settings: read-out: Stability; in short: as §3
Mus musculus [13] = assay: Toxicity in NSG immunocompromised mouse model xenografted with human LNCAP cells assessed as distress at 1 mg/kg, sc administered once every 3 days for a cycle of six injections; format: organism-based; set-up: dose 1 mg/kg, route subcutaneous; settings: in vivo, 72 h; in short: as §5
Mus musculus [14] = assay: Acute toxicity in C57BL/6J mouse at 1 to 10 mg/kg, sc after 9 days; format: organism-based; set-up: dose 1-10 mg/kg, route subcutaneous; settings: in vivo, 216 h
In short: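 Single sc injection in male 8-week-old C57BL/6J mice (1, 3 or 10 mg/kg in 25% DMSO/saline; n = 4 per group), followed for 9 days with daily weighing, then sacrifice. Toxicity was assessed by blinded histopathology of two mice per group and by blinded serum ALT, AST, total bilirubin, BUN and creatinine from retroorbital blood of all mice.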

Mus musculus [15] = assay: Acute toxicity in C57BL/6J mouse assessed as lesions in lungs at 1 to 10 mg/kg, sc after 9 days; format: organism-based; set-up: dose 1-10 mg/kg, route subcutaneous; settings: in vivo, 216 h; in short: as §1
Mus musculus [16] = assay: Acute toxicity in C57BL/6J mouse assessed as lesions in stomach at 1 to 10 mg/kg, sc after 9 days; format: organism-based; set-up: dose 1-10 mg/kg, route subcutaneous; settings: in vivo, 216 h; in short: as §1
LNCaP [17] = assay: Induction in IGFBP3 level in human LNCAP cells after 72 hrs by RT-PCR analysis; format: functional, cell-based; in short: as §2
Mus musculus [18] = assay: Toxicity in C57BL/6J mouse assessed as morbidity at 1 mg/kg, sc administered every 3 days for a cycle of 3 injections; format: organism-based; set-up: dose 1 mg/kg, route subcutaneous; settings: in vivo, 72 h
In short: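 Male C57BL/6J mice, 3 per group, given 1 mg/kg sc every 3 days. Weight recorded on injection days. Watched for signs of duress. Humane end point was visible duress or weight loss over 15% of starting body weight.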

Mus musculus [19] = assay: Toxicity in C57BL/6J mouse assessed as total WBC count at 1 mg/kg, sc administered once every 3 days for a cycle of six injections measured 2 days post last injection; format: organism-based; set-up: dose 1 mg/kg, route subcutaneous; settings: in vivo, 48 h
In short: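 Male C57BL/6J mice, blood taken by retroorbital bleed before dosing; after 1 week recovery, sc injections once every 3 d in 20% DMSO:normal saline, six injections; bled again at end point (2 days after final injection). K2EDTA blood sent for hematology (WBC, RBC, hemoglobin, neutrophils, lymphocytes); n = 5, mean with std.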

Mus musculus [20] = assay: Acute toxicity in C57BL/6J mouse assessed as lesions in pancreas at 1 to 10 mg/kg, sc after 9 days; format: organism-based; set-up: dose 1-10 mg/kg, route subcutaneous; settings: in vivo, 216 h; in short: as §1
LNCaP [21] = assay: Cytotoxicity against human LNCAP cells after 72 hrs by WST-1 assay; format: functional, cell-based
In short: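 LNCaP cells seeded at 5000–7500 per well and left to adhere 36–48 h. Compound added in fresh medium for 72 h. Metabolic activity read by WST-1 and IC50 derived from the dose–response. Biological triplicates.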

Mus musculus [22] = assay: Acute toxicity in C57BL/6J mouse assessed as ALT level at 3 mg/kg, sc after 9 days; format: organism-based; set-up: dose 3 mg/kg, route subcutaneous; settings: in vivo, 216 h
In short: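 Male C57BL/6J mice, 8 weeks old, acclimated 3 days, then given a single sc injection of 1, 3 or 10 mg/kg in 25% DMSO/saline (4 per group). Weighed daily for 9 days, then sacrificed. Serum taken by retroorbital bleed and spun at 6000 rpm for 5 min. ALT, AST, total bilirubin, BUN and creatinine measured by an outside lab, blinded.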

LNCaP [23] = assay: Induction in cellular p53 level in human LNCAP cells at 10 uM after 72 hrs by ELISA; format: functional, cell-based; in short: as §4
Mus musculus [24] = assay: Acute toxicity in C57BL/6J mouse assessed as lesions in heart at 1 to 10 mg/kg, sc after 9 days; format: organism-based; set-up: dose 1-10 mg/kg, route subcutaneous; settings: in vivo, 216 h; in short: as §1
[25] = Metabolic stability in human liver microsomes after 1 hr by LC/MS/MS analysis in presence of NADPH; format: ADME, Microsome; settings: read-out: Stability; in short: as §3
LNCaP [26] = assay: Genotoxicity in human LNCAP cells assessed as DNA strand breaks at 10 uM after 48 hrs by comet assay; format: toxicity, cell-based
In short: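 LNCaP cells, 100 000 per well, adhered 36–48 h, then treated 48 h at 10 μM (5 μM doxorubicin for 4 h as control). Alkaline comet assay imaged at 10× by confocal microscopy. More than 100 comets scored per condition. Damage reported as % DNA in tail.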

LNCaP [27] = assay: Induction in GADD45A level in human LNCAP cells after 72 hrs by RT-PCR analysis; format: functional, cell-based; in short: as §2
Mus musculus [28] = assay: Acute toxicity in C57BL/6J mouse assessed as weight loss at 10 mg/kg, sc after 9 days; format: organism-based; set-up: dose 10 mg/kg, route subcutaneous; settings: in vivo, 216 h
In short: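 Male C57BL/6J mice, 8 weeks old, were acclimated 3 days and then given a single sc injection of 1, 3 or 10 mg/kg in 25% DMSO/saline vehicle (up to 200 μL), n = 4 per group. Weight, behaviour and appearance were monitored daily for 9 days before sacrifice. The humane end point was visible duress or weight loss over 15% of the original.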

Compound: CC(=O)N[C@H](CCNC(=O)c1cc(NC(=O)c2cc(NC(=O)c3cc(NC(=O)c4nccn4C)cn3C)cn2C)cn1C)C(=O)Nc1cn(C)c(C(=O)Nc2cc(C(=O)Nc3cc(C(=O)Nc4cc(C(=O)NCCCN(C)CCCNC(=S)Nc5ccc(-c6c7ccc(=O)cc-7oc7cc(O)ccc67)c(C(=O)O)c5)n(C)c4)n(C)c3)n(C)c2)n1
- Drug uptake [1]: Active
- Drug uptake [2]: Active

Compound: CC(=O)N[C@H](CCNC(=O)c1cc(NC(=O)c2cc(NC(=O)c3cc(NC(=O)c4nccn4C)cn3C)cn2C)cn1C)C(=O)Nc1cn(C)c(C(=O)Nc2cc(C(=O)Nc3cc(C(=O)Nc4cc(C(=O)NCCCN(C)CCCNC(=O)c5cccc(C(=O)O)c5)n(C)c4)n(C)c3)n(C)c2)n1
- Activity (Mus musculus [3]): Non-toxic
- T/C (LNCaP [4]): 52.4%
- Activity (Mus musculus [5]): Non-toxic
- Activity (LNCaP [6]): Dose-dependent effect
- remaining at 1 h [7]: > 90%
- Activity (LNCaP [8]): Active
- Activity (Mus musculus [9]): Non-toxic
- Activity (Mus musculus [10]): Non-toxic
- remaining at 1 h [11]: > 90%
- remaining at 1 h [12]: > 90%
- Activity (Mus musculus [13]): Non-toxic
- Activity (Mus musculus [14]): Non-toxic
- Activity (Mus musculus [15]): Non-toxic
- Activity (Mus musculus [16]): Non-toxic
- Activity (LNCaP [17]): Dose-dependent effect
- Activity (Mus musculus [18]): Non-toxic
- Activity (Mus musculus [19]): Non-toxic
- Activity (Mus musculus [20]): Non-toxic
- Activity (LNCaP [21]): Dose-dependent effect
- IC50 (LNCaP [21]): 2100 nM
- Activity (Mus musculus [22]): 29 U/L
- Activity (LNCaP [23]): Active
- Activity (Mus musculus [24]): Non-toxic
- remaining at 1 h [25]: > 90%
- Activity (LNCaP [26]): Non-toxic
- Activity (LNCaP [27]): Dose-dependent effect

Compound: Cn1cc2cc1C(=O)NCCCC(=O)Nc1cn(C)c(n1)C(=O)Nc1cc(n(C)c1)C(=O)Nc1cc(n(C)c1)C(=O)Nc1cc(n(C)c1)C(=O)NCC[C@@H](N)C(=O)Nc1cn(C)c(n1)C(=O)Nc1cc(n(C)c1)C(=O)Nc1cc(n(C)c1)C(=O)N2
- Activity (Mus musculus [28]): Non-toxic
